Results reported in ChEMBL document CHEMBL1121797, “Studies on chiral interactions of 1-(2,5-dimethoxy-4-methylphenyl)-2-aminopropane and the corresponding N-hydroxy metabolites with cytochrome P-450” (J Med Chem, 1981).

Legend:
[1] = Initial rates of formation of metabolic intermediate Cytochrome P-450 at compound concentration of 30 uM; assay type: ADME
Outline: (§1)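 Rabbit liver microsomes at 2 mg protein/mL with 0.1 mM EDTA, 37 °C, substrate 30 μM. Complex formation started with 0.4 mM NADPH and followed by dual-wavelength absorbance, 457 vs 500 nm. Initial rate is the initial slope, ΔA×10^4 per nmol P-450 per min. Extent is the plateau absorbance. Lag is the time from NADPH addition to first 457-nm chromophore. Triplicate or single runs.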

[2] = Initial rates of formation of metabolic intermediate Cytochrome P-450 at compound concentration of 7.5-180 uM; assay type: ADME
Outline: (§2)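 Rabbit liver microsomes at 2 mg protein/mL with 0.1 mM EDTA, 37 °C, NADPH-dependent. Substrate tested at several concentrations. ΔA457–500 nm followed against time. Rate is the initial slope per nmol P-450 per min; extent is the plateau absorbance. Runs disturbed by a transient 450-nm species were discarded.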

[3] = Extent rates of formation of metabolic intermediate Cytochrome P-450 at compound concentration of 30 uM; assay type: ADME; outline: as §1
[4] = Extent rates of formation of metabolic intermediate Cytochrome P-450 at compound concentration of 7.5-180 uM; assay type: ADME; outline: as §2
Cytochrome P450 2C19 [5] = target: T1, Cytochrome P450 2C19 (Homo sapiens, UniProt P33261); assay: Apparent binding affinity of compound (10.8-60.0 uM) in Cytochrome P450 binding; assay type: ADME, Oryctolagus cuniculus; details: read-out: Ks
[6] = Lag time between the addition of compound (30 uM) and the first appearance of chromophore; assay type: ADME; outline: as §1
[7] = Initial rates of formation of metabolic intermediate Cytochrome P-450 at compound concentration of 7.5-120 uM; assay type: ADME; outline: as §2
[8] = Initial rates of formation of metabolic intermediate Cytochrome P-450 with compound concentration of 150 uM; assay type: ADME
Outline: (§3)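 Cross-inhibition in NADPH-supplemented rabbit liver microsomes at 37 °C. Preincubation with amine at 30, 150 or 300 μM while 457-nm complex formation was monitored. Once it plateaued (6–8 min), racemic hydroxylamine was added at 300 μM. Initial rate and plateau extent were read from ΔA457–500 nm vs time, per nmol P-450.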

[9] = Initial rates of formation of metabolic intermediate Cytochrome P-450 with compound concentration of 30 uM; assay type: ADME; outline: as §3
[10] = Initial rates of formation of metabolic intermediate Cytochrome P-450 with compound concentration of 300 uM; assay type: ADME; outline: as §3
Cytochrome P450 2C19 [11] = target: T1, Cytochrome P450 2C19; assay: Apparent binding affinity constant of compound (1.8-60.0) for Cytochrome P450; assay type: ADME, Oryctolagus cuniculus; details: read-out: Ks
[12] = Extent rates of formation of metabolic intermediate Cytochrome P-450 at compound concentration of 7.5-120 uM; assay type: ADME; outline: as §2
[13] = Initial rates of formation of metabolic intermediate Cytochrome P-450 at compound concentration of 15-180 uM; assay type: ADME; outline: as §2
Cytochrome P450 2C19 [14] = target: T1, Cytochrome P450 2C19; assay: Apparent binding affinity of compound (15.0-45.0 uM) in Cytochrome P450 binding; assay type: ADME, Oryctolagus cuniculus; details: read-out: Ks
[15] = Extent rates of formation of metabolic intermediate Cytochrome P-450 at compound concentration of 15-180 uM; assay type: ADME; outline: as §2

T1 sequence (P33261 whole entry): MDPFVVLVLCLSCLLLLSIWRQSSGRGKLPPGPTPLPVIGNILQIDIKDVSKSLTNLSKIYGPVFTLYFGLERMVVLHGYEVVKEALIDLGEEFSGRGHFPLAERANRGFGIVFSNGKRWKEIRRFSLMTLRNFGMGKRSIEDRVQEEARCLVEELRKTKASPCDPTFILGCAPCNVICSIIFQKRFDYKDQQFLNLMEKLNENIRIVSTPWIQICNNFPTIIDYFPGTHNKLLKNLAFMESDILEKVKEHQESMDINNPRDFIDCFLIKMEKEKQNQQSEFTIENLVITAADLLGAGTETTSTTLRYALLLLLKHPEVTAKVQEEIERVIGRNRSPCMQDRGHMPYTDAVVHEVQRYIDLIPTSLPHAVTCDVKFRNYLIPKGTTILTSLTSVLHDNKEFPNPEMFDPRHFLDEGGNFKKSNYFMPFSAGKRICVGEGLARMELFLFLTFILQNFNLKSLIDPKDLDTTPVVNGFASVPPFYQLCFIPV

Q: Which Rate [1] does the source give for `COc1cc(C[C@@H](C)NO)c(OC)cc1C` here?
A: 182

Q: And the Rate [2]?
A: 30

Q: And the Rate [3]?
A: 124

Q: What about the Rate [4] of the same molecule?
A: 23

Q: What about the Kd (Cytochrome P450 2C19 [5]) of the same molecule?
A: 22 µM

Q: And the Lag time [6]?
A: 0 s

Q: What does the source list for `COc1cc(C[C@H](C)N)c(OC)cc1C`?
A: Rate [1]: 3.1; Rate [7]: 0; Rate [8]: 1.5; Rate [9]: 1.7; Rate [10]: 1.1; Extent [3]: 29; Kd (Cytochrome P450 2C19 [11]): 6 µM; Extent [12]: 0; Lag time [6]: 136 s

Q: With `COc1cc(C[C@H](C)NO)c(OC)cc1C` as the molecule, how does the Rate [1] read?
A: 211

Q: What about the Rate [3] of the same molecule?
A: 161

Q: And the Rate [13]?
A: 66

Q: And the Kd (Cytochrome P450 2C19 [14])?
A: 68 µM

Q: What about the Lag time [6] of the same molecule?
A: 0 s

Q: What about the Rate [15] of the same molecule?
A: 34
